The source of these data is PubChem BioAssay AID1800 (The Scripps Research Institute Molecular Screening Center, 2009).

About 1,600 (0.55%) of roughly 290,000 compounds were called active. This is one part of a sample in which actives are shown more often than they occur.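 Rule for the calls: active = inhibition above the mean of all tested compounds plus 3 SD, set per campaign (cut at about 35% in these data); inactive = the rest.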

The assay concerns Hepatitis C virus NS3 helicase. Put plainly: HCV NS3 DNA unwinding blockers – biochemical, Cy5 molecular beacon fluorescence, primary screen (AID 1800). Particulars: at 10.9 µM, stronger effect = higher value. Summed up: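 Material: hepatitis C virus NS3 helicase domain fragment enzyme; measured by: Cy5 fluorescence, 0 and 60 min reads; control set: DMSO and thioflavine S; incubation: 60 min unwinding reaction at 25 °C after ATP addition; read-out basis: % inhibition from 60/0 min fluorescence ratio, DMSO 0%, thioflavine S 100%; repeats: singlicate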
As for `CC(C)c1ccc(Nc2nnc(SCC(=O)c3nnc(-c4ccccc4)o3)s2)cc1`, the inhibition (as a rule, the change of the read-out against control, counted positive when it falls) is 42.3% (active).

Regarding `CC(=O)N1c2ccc(S(=O)(=O)N3CCCC(C(=O)Nc4ccc(C)cc4C)C3)cc2CC1C` (stereo not given), the inhibition is -18.4% (inactive).

In the case of `CN1C(=O)/C(=C\c2ccc(-c3ccccc3)o2)SC1=S`, the inhibition was 23.6% (inactive).

Take `CS(=O)(=O)N1CCN(CC(=O)NC2CCCC2)CC1`: the inhibition was 2.51% (inactive).

Consider `Cc1cc2c(cc1C)N(C(=O)CN1C(=O)c3ccccc3C1=O)C(C)(C)c1ssc(=S)c1-2`, for which the inhibition is -5.01% (inactive).

Take `NS(=O)(=O)c1ccc(-c2ccc(/C=C3\SC(=O)NC3=O)o2)cc1`: the inhibition is 60.5% (active).

Turning to `Fc1ccc(-c2ccc(-c3nn4c(-c5ccco5)nnc4s3)o2)cc1`, the inhibition was 40.9% (active).

Take `Cc1cccc(OCC(=O)NCCCNC(=O)c2ccccn2)c1`: the inhibition was 4.84% (inactive).

For the compound `CN1CCN(/N=C/c2ccc(-c3ccc([N+](=O)[O-])cc3)o2)CC1`, the inhibition was -1.77% (inactive).

For the compound `Cc1cc(C(=O)COC(=O)CNC(=O)c2ccc(F)cc2)c(C)n1Cc1ccco1`, the inhibition is 10% (inactive).

As to `COc1cc(C2CC(=O)N3CN(Cc4ccccc4)CSC3=C2C#N)ccc1OCc1ccccc1` (stereo not given), the inhibition is 52.1% (active).

Consider `Cc1cccc(N(C)C(=O)c2cc(S(=O)(=O)N3CCCCC3)c[nH]2)c1`, for which the inhibition was -16.4% (inactive).

Consider `CC1=NN(C(N)=S)C(=O)C1N=Nc1cc(Cl)ccc1Cl` (stereo not given), for which the inhibition was 34.2% (inactive).

For the compound `CCCn1cc(S(=O)(=O)c2ccc(C)cc2)c(=O)c2cc(OCC)ccc21`, the inhibition was -5.21% (inactive).

Regarding `CSc1ccccc1OCc1cc(C(=O)N(C)CCc2c(C)n[nH]c2C)no1`, the inhibition was 11.5% (inactive).

With `Cc1ccccc1CCNC(=O)C1CCC(=O)N(Cc2ccc(Cl)cc2)C1` (stereo not given), the inhibition was -13.2% (inactive).

`C=CCSc1nsc(NC(=O)Nc2cccc(C(C)=O)c2)n1`: the inhibition is -3.05% (inactive).

Turning to `CC(Oc1ccccc1)C(=O)Nc1oc(-c2ccco2)c(-c2ccco2)c1C#N` (stereo not given), the inhibition was 52.5% (active).

As to `Cc1ccc(C(=O)CSc2ccccc2C(=O)O)cc1`, the inhibition is 2.55% (inactive).

Consider `COC(=O)C1=C(C)N(C(C)c2ccccc2)C(=O)/C1=C\c1ccco1` (stereo not given), for which the inhibition was 20.9% (inactive).

For `CCC1C/C(=C/c2cccs2)C(=O)/C(=C/c2cccs2)C1` (stereo not given), the inhibition is 44.1% (active).

Regarding `CNS(=O)(=O)c1cccc(C(=O)NC2CCCc3ccccc32)c1` (stereo not given), the inhibition is 37% (active).

Take `COc1ccc(S(=O)(=O)N(C)CC(=O)N2CCCC2)cc1`: the inhibition is -9.23% (inactive).

`COc1ccc(CNS(=O)(=O)c2ccc(NC(=O)N3CCCCC3)cc2)cc1`: the inhibition was -6.52% (inactive).

Consider `O=C(Nc1ccc(N2CCOCC2)cc1)c1ccc(-c2ccccc2[N+](=O)[O-])o1`, for which the inhibition was -10.2% (inactive).

`Cc1ccc(OCC(=O)Nc2ccccc2Sc2ccc(Cl)cc2)c([N+](=O)[O-])n1`: the inhibition was -5.04% (inactive).

In the case of `O=C(NC1CCCC1)c1cc(-c2ccccc2)on1`, the inhibition was -12.1% (inactive).

For the compound `O=c1[nH]c(SCc2ccccc2)nnc1-c1ccccc1`, the inhibition is 35.9% (inactive).

`O=C(Cc1ccccc1)NC(=S)Nc1ccc(N2CCCCC2)cc1`: the inhibition was -1.95% (inactive).

Regarding `CC(C)C(=O)Nc1oc(-c2ccccc2)cc1C#N`, the inhibition is 2.07% (inactive).

As to `O=C(CCl)NNc1nc(-c2ccccc2)c2cc(Cl)ccc2n1`, the inhibition was 3.47% (inactive).

`CCC(C(=O)OC)n1cnc2c(oc3ccccc32)c1=O` (stereo not given): the inhibition was -6.44% (inactive).

Consider `O=C(Nc1ccccc1)c1ccco1`, for which the inhibition was 10.7% (inactive).

Consider `O=C(O)CCCC(=O)N1N=C(c2ccco2)CC1c1ccco1` (stereo not given), for which the inhibition is 1.26% (inactive).

Turning to `Cc1cccc(N2CCN(C(=O)CCS(=O)(=O)c3ccc4c(c3)NC(=O)C(C)S4)CC2)c1C` (stereo not given), the inhibition was -0.36% (inactive).

Take `CS(=O)(=O)C1=NN2C(=N)/C(=C\c3ccc(OCCOc4ccccc4)cc3)C(=O)N=C2S1`: the inhibition is 7.31% (inactive).

For `CC(=O)c1ccccc1OCc1ccc(C(=O)c2ccccc2)cc1`, the inhibition was -8.3% (inactive).

On to `CC1=C(C(=O)OCC2CCCCC2)C(c2ccc(F)cc2)NC(=O)N1` (stereo not given), for which the inhibition is 0.43% (inactive).

As to `C=CCOc1ccc(/C=C2/C(=O)ON=C2C)cc1OCC`, the inhibition was 16.9% (inactive).

For `Cc1ccc(-c2nn(-c3ccccc3)cc2/C=C2\SC(=S)N(CCCCCC(=O)O)C2=O)o1`, the inhibition was 45.9% (active).

For `Cc1cccc(N=C2NC(=O)/C(=C/c3cn(C)c4ccccc34)S2)c1`, the inhibition is -2.21% (inactive).

On to `CC(=O)c1cccc(NC(=S)N2CCN(S(C)(=O)=O)CC2)c1`, for which the inhibition is -3.09% (inactive).

For `CC1=NN(c2ccc(Cl)c(C(=O)O)c2)C(=O)/C1=C/c1ccc(-c2ccccc2[N+](=O)[O-])o1`, the inhibition is 43.5% (active).

Take `CC(C)c1ccc(S(=O)(=O)N2CCN(C(=O)c3ccc(N4CCCC4)c([N+](=O)[O-])c3)CC2)cc1`: the inhibition is -8.12% (inactive).

Take `COc1ccccc1CCCNC(=O)C1CCC(=O)N(CCN2CCOCC2)C1` (stereo not given): the inhibition was 7.14% (inactive).

For the compound `O=C1/C(=C/c2cccs2)CCc2ccccc21`, the inhibition was -2.06% (inactive).

As to `Cc1[nH]n(C(N)=S)c(=O)c1N=Nc1ccc(Cl)cc1Cl`, the inhibition was 44.7% (active).

Consider `CC1CCCN(c2ccc(C(=O)NCCc3ccccc3)cn2)C1` (stereo not given), for which the inhibition is -1.78% (inactive).

On to `Cc1cc(/C=C2/C(=N)N3C(=NC2=O)SN=C3S(C)(=O)=O)c(C)n1-c1ccccc1`, for which the inhibition was 20% (inactive).

Turning to `Cc1cc([N+](=O)[O-])c(-c2ccc(/C=N/n3cnnc3)o2)cc1Cl`, the inhibition is 12.9% (inactive).

Take `COc1ccc(/C=C2\SC(=S)N(CCC(=O)Nc3cccc(C(=O)O)c3)C2=O)cc1OC`: the inhibition was 61% (active).

On to `O=C(O)c1cc(S(=O)(=O)NC2CCCc3ccccc32)ccc1O` (stereo not given), for which the inhibition was 7.44% (inactive).

Turning to `O=C(NCc1ccccc1)C(=O)NCC1OCCN1S(=O)(=O)c1ccc(Br)cc1` (stereo not given), the inhibition was -0.44% (inactive).

Consider `COc1ccccc1NC(=O)Nc1nnc(Cc2ccc(F)cc2)s1`, for which the inhibition is -6.22% (inactive).

As to `COc1ccc(/C=C/C(=O)c2ccc(OC)cc2O)cc1`, the inhibition is -6.12% (inactive).

On to `CCN(CC)C(=O)COc1coc(CN2CCN(Cc3ccccc3)CC2)cc1=O`, for which the inhibition is -0.99% (inactive).

With `COc1ccc(NC(=O)CC2C(=O)NC3CCCCC3N2C(=O)c2ccc(F)cc2)cc1` (stereo not given), the inhibition was -15.6% (inactive).

As to `COc1ccc(NC(=O)CN2C(=O)CSc3ccc(S(=O)(=O)N4CCC(C)CC4)cc32)cc1`, the inhibition is -2.68% (inactive).

Take `Cc1occc1C(=O)N/N=C/c1ccc(-c2cccc([N+](=O)[O-])c2)o1`: the inhibition was 45.3% (active).

Turning to `Cc1cccc(NC(=O)CCn2c(=O)oc3ccccc32)c1`, the inhibition is -6.84% (inactive).

Regarding `COc1ccc(-c2nn(-c3ccccc3)cc2/C=C2/SC(=S)N(CCCC(=O)O)C2=O)c(C)c1`, the inhibition is -32.5% (inactive).

As for `Cc1ccc(OCc2cc(C(=O)N(C)CCn3ccnc3C)no2)cc1C`, the inhibition is -14.7% (inactive).

Regarding `COc1ccc(NC(=S)N2CCC(NC(=O)c3cccc(F)c3)CC2)cc1`, the inhibition was 5.28% (inactive).

In the case of `CCc1ccc(NC(=O)CS(=O)CC(=O)N2CCN(c3ccccc3F)CC2)cc1` (stereo not given), the inhibition is 8.61% (inactive).

As for `Cc1cccc(NC(=O)c2sc3nc4c(c(-c5ccco5)c3c2N)CCC4)c1`, the inhibition is 93% (active).

Consider `COCCCNS(=O)(=O)c1cccc(S(=O)(=O)c2cccc(S(=O)(=O)NCCCOC)c2)c1`, for which the inhibition was 3.55% (inactive).

In the case of `CC(C)C1Cc2c(sc3c2c(=O)n(-c2ccccc2)c2nncn32)CO1` (stereo not given), the inhibition was 1.09% (inactive).

On to `CCN(CC)CCOc1ccc2c(c1)C(=NNC(=O)c1ccccn1)c1cc(OCCN(CC)CC)ccc1-2`, for which the inhibition was 41% (active).

With `COc1cccc(CNC(=O)c2nnn(CC(=O)Nc3cc(C)ccc3C)c2N)c1`, the inhibition is 8.19% (inactive).

As for `CCOC(=O)c1c(-c2ccccc2)oc2ccc(OCC(N)=O)cc12`, the inhibition was -0.28% (inactive).

In the case of `CN(CCc1ccccc1)c1ccc([N+](=O)[O-])cn1`, the inhibition is -0.4% (inactive).

As for `Cc1cccc(CCNS(=O)(=O)c2ccc3c(c2)NC(=O)CO3)c1`, the inhibition was -2.06% (inactive).

For the compound `O=C(CN1C(=O)S/C(=C\c2ccccc2Cl)C1=O)NC1C=CS(=O)(=O)C1` (stereo not given), the inhibition was -23.6% (inactive).

As for `CCOC(=O)C1=C(O)/C(=C/c2cc(C)n(-c3ccccc3)c2C)N=C1C`, the inhibition is 46.3% (active).

Consider `CCSc1nc2sc3c(c2c(=O)n1-c1ccc(C)cc1)CCN(C)C3`, for which the inhibition is -28.2% (inactive).

Consider `COc1ccc(C(=O)N(C)CC(O)c2ccccc2)cc1OC1CCN(C(C)=O)CC1` (stereo not given), for which the inhibition is 32.3% (inactive).

Consider `Cc1cc(NC(=O)CSc2nnc(Nc3ccccc3F)s2)no1`, for which the inhibition was -0.95% (inactive).

Take `CC1(C)NC(=O)N(CCCCSc2ccc(Cl)cc2)C1=O`: the inhibition is -1.4% (inactive).

On to `COCCN(C(=O)CCC(=O)Nc1ccccn1)C(C(=O)NCCC(C)C)c1ccc(OC)cc1` (stereo not given), for which the inhibition is 0.66% (inactive).

Turning to `CCCCOC(=O)Nc1nnc(CC(=O)NCc2ccccc2)s1`, the inhibition was 8.31% (inactive).

On to `O=c1[nH]c(/C=C\c2cccc(C(F)(F)F)c2)nc(O)c1[N+](=O)[O-]`, for which the inhibition was 47.4% (active).

With `COc1ccc(/C=C(\NC(=O)c2ccc(OCC(C)C)cc2)C(=O)OCc2ccco2)cc1`, the inhibition was 43.7% (active).

`O=C(CCC(=O)n1ncc2ccccc21)NCc1ccccc1Cl`: the inhibition was 12.6% (inactive).

Turning to `O=C1N/C(=C/c2cccn2-c2ccccc2)C(=O)N1c1cccc(Cl)c1`, the inhibition was 43% (active).

For `CCOC(=O)c1nnn(-c2nonc2OC)c1-c1ccccc1`, the inhibition is 5.43% (inactive).

Turning to `CCOC(=O)C1Sc2[nH]c(=O)sc2C(c2ccc(Cl)cc2)C1C(=O)OCC` (stereo not given), the inhibition is 17.4% (inactive).

On to `COc1ccc(/C=C2\SC(=S)N(CCCC(=O)NC3CCCC3)C2=O)cc1OC`, for which the inhibition was 19% (inactive).

As for `CC(C)(C)NC(=O)CSc1nnc(NC(=O)CCc2ccccc2)s1`, the inhibition is -6.73% (inactive).

Turning to `COC(=O)C1=C(C)N(c2ccc(Br)cc2)C(=O)/C1=C\c1ccco1`, the inhibition was 17.4% (inactive).

Take `O=C(O)c1ccc(/C=N/Nc2nc(N3CCCCC3)nc(N3CCCCC3)n2)cc1`: the inhibition was 3.13% (inactive).
